Active and inactive are the calls of the source. No cut-off for these calls is given here.
Key:
Mus musculus [1] = experiment: Antiparkinsonian activity in CFW mouse assessed as reversal of reserpine-induced catalepsy at 0.07 mmol/kg, sc measured every 30 mins up to 1.5 hrs; assay type: functional, organism-based
Method in brief: (§1)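 Groups of five CFW mice were given reserpine 4 mg/kg sc, and catalepsy was assessed 2.5 h later. Reversal was scored 0–5: 0 no effect, 1 marginal, 2 significant, 3 marked, 4 approaching complete, 5 complete reversal.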

Rattus norvegicus [2] = experiment: Antiparkinsonian activity in Wistar rat assessed as reversal of reserpine-induced catalepsy at 0.14 mmol/kg, po measured every 30 mins up to 1.5 hrs; assay type: functional, organism-based
[3] = Acute toxicity in po dosed albino CFW mouse assessed as mortality measured over 48 hrs; assay type: organism-based; conditions: albino CFW, in vivo
[4] = Acute toxicity in ip dosed albino CFW mouse assessed as mortality measured over 48 hrs; assay type: organism-based; conditions: albino CFW, in vivo
Mus musculus [5] = experiment: Antidepressant activity in CFW mouse assessed as reversal of reserpine-induced hypothermia by measuring temperature index at 0.04 mmol/kg, sc measured every 30 mins up to 1.5 hrs; assay type: functional
Mus musculus [6] = experiment: Antiparkinsonian activity in CFW mouse assessed as reversal of reserpine-induced catalepsy at 0.15 mmol/kg, sc measured every 30 mins up to 1.5 hrs; assay type: functional, organism-based
Rattus norvegicus [7] = experiment: Antiparkinsonian activity in Wistar rat assessed as reversal of reserpine-induced catalepsy at 0.15 mmol/kg, po measured every 30 mins up to 1.5 hrs; assay type: functional, organism-based
Mus musculus [8] = experiment: Antidepressant activity in CFW mouse assessed as reversal of reserpine-induced hypothermia by measuring temperature index at 0.16 mmol/kg, sc measured every 30 mins up to 1.5 hrs; assay type: functional
Mus musculus [9] = experiment: Antiparkinsonian activity in CFW mouse assessed as reversal of reserpine-induced catalepsy at 0.16 mmol/kg, sc measured every 30 mins up to 1.5 hrs; assay type: functional, organism-based
Mus musculus [10] = experiment: Antidepressant activity in CFW mouse assessed as reversal of reserpine-induced hypothermia by measuring temperature index at 0.02 mmol/kg, sc measured every 30 mins up to 1.5 hrs; assay type: functional, organism-based
Mus musculus [11] = experiment: Antiparkinsonian activity in CFW mouse assessed as reversal of reserpine-induced catalepsy at 0.02 mmol/kg, sc measured every 30 mins up to 1.5 hrs; assay type: functional, organism-based
Rattus norvegicus [12] = experiment: Antiparkinsonian activity in Wistar rat assessed as reversal of reserpine-induced catalepsy at 0.16 mmol/kg, po measured every 30 mins up to 1.5 hrs; assay type: functional, organism-based
Rattus norvegicus [13] = experiment: Potency index, ratio of compound to amantadine for antiparkinsonian activity in po dosed Wistar rat assessed as reversal of reserpine-induced catalepsy; assay type: functional
Mus musculus [14] = experiment: Antiparkinsonian activity in CFW mouse assessed as reversal of reserpine-induced catalepsy at 0.08 mmol/kg, sc measured every 30 mins up to 1.5 hrs; assay type: functional, organism-based
Rattus norvegicus [15] = experiment: Antiparkinsonian activity in Wistar rat assessed as reversal of reserpine-induced catalepsy at 0.11 mmol/kg, po measured every 30 mins up to 1.5 hrs; assay type: functional, organism-based
Mus musculus [16] = experiment: Antidepressant activity in CFW mouse assessed as reversal of reserpine-induced hypothermia by measuring temperature index at 0.14 mmol/kg, sc measured every 30 mins up to 1.5 hrs; assay type: functional
Mus musculus [17] = experiment: Antiparkinsonian activity in CFW mouse assessed as reversal of reserpine-induced catalepsy at 0.14 mmol/kg, sc measured every 30 mins up to 1.5 hrs; assay type: functional, organism-based
Mus musculus [18] = experiment: Antidepressant activity in CFW mouse assessed as reversal of reserpine-induced hypothermia by measuring temperature index at 0.17 mmol/kg, sc measured every 30 mins up to 1.5 hrs; assay type: functional
Mus musculus [19] = experiment: Antiparkinsonian activity in CFW mouse assessed as reversal of reserpine-induced catalepsy at 0.17 mmol/kg, sc measured every 30 mins up to 1.5 hrs; assay type: functional, organism-based
Mus musculus [20] = experiment: Antidepressant activity in CFW mouse assessed as reversal of reserpine-induced hypothermia by measuring temperature index at 0.13 mmol/kg, sc measured every 30 mins up to 1.5 hrs; assay type: functional, organism-based
Mus musculus [21] = experiment: Antiparkinsonian activity in CFW mouse assessed as reversal of reserpine-induced catalepsy at 0.13 mmol/kg, sc measured every 30 mins up to 1.5 hrs; assay type: functional, organism-based
Rattus norvegicus [22] = experiment: Antiparkinsonian activity in Wistar rat assessed as reversal of reserpine-induced catalepsy at 0.08 mmol/kg, po measured every 30 mins up to 1.5 hrs; assay type: functional, organism-based
Mus musculus [23] = experiment: Antidepressant activity in CFW mouse assessed as reversal of reserpine-induced hypothermia by measuring temperature index at 0.09 mmol/kg, sc measured every 30 mins up to 1.5 hrs; assay type: functional
Method in brief: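 Groups of five CFW mice received reserpine 4 mg/kg sc. After 2.5 h, rectal temperature was taken. The temperature index (TI) is the sum of the group's mean changes from its mean initial temperature at 30, 60 and 90 min. Scoring: 0 = no effect, 1 = TI 5–10, 2 = TI >10. A run was repeated if the reserpine control TI fell outside −5 to −15.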

Mus musculus [24] = experiment: Antiparkinsonian activity in CFW mouse assessed as reversal of reserpine-induced catalepsy at 0.09 mmol/kg, sc measured every 30 mins up to 1.5 hrs; assay type: functional, organism-based; method in brief: as §1
Rattus norvegicus [25] = experiment: Antiparkinsonian activity in Wistar rat assessed as reversal of reserpine-induced catalepsy at 0.07 mmol/kg, po measured every 30 mins up to 1.5 hrs; assay type: functional, organism-based
Mus musculus [26] = experiment: Antidepressant activity in CFW mouse assessed as reversal of reserpine-induced hypothermia by measuring temperature index at 0.21 mmol/kg, sc measured every 30 mins up to 1.5 hrs; assay type: functional
Mus musculus [27] = experiment: Antiparkinsonian activity in CFW mouse assessed as reversal of reserpine-induced catalepsy at 0.21 mmol/kg, sc measured every 30 mins up to 1.5 hrs; assay type: functional, organism-based
Rattus norvegicus [28] = experiment: Antiparkinsonian activity in Wistar rat assessed as reversal of reserpine-induced catalepsy at 0.21 mmol/kg, po measured every 30 mins up to 1.5 hrs; assay type: functional, organism-based

With `c1ccc(CCNC2CC3CC4CC(C3)C2C4)cc1` (stereo in doubt; 13) the Activity (Mus musculus [1]) was “inactive” and the Activity (Rattus norvegicus [2]) was “Active”.
With `CNCCC12CC3CC(CC(C3)C1Cl)C2.Cl` (configuration not stated) the LD50 at 48 h [3] was 1500 µmol/kg, the LD50 at 48 h [4] was 600 µmol/kg and the Activity (Mus musculus [5]) was >10. For the same molecule, the Activity (Mus musculus [6]) was “Active” and the Activity (Rattus norvegicus [7]) was “Active”.
In the case of `Cl.Clc1ccc(CNC2CC3CC4CC(C3)C2C4)cc1` (configuration not stated), the LD50 at 48 h [3] is reported as 1900 µmol/kg, the LD50 at 48 h [4] is reported as 600 µmol/kg and the Activity (Mus musculus [8]) is reported as 5. The Activity (Mus musculus [9]) was “inactive”.
For `CNCC12CC3CC(CC(C3)C1Cl)C2.Cl` (configuration not stated), the LD50 at 48 h [3] was 1200 µmol/kg, the LD50 at 48 h [4] was 600 µmol/kg and the Activity (Mus musculus [10]) was “inactive”. For the same molecule, the Activity (Mus musculus [11]) was “inactive”, the Activity (Rattus norvegicus [12]) was “Active” and the Ratio (Rattus norvegicus [13]) was 2.
`CNCCC12CC3CC(CC(C3)C1Br)C2.O=C(O)/C=C\C(=O)O` (configuration not stated) gave an LD50 at 48 h [3] of 1600 µmol/kg, an LD50 at 48 h [4] of 400 µmol/kg and an Activity (Mus musculus [5]) of 5. For the same molecule, the Activity (Mus musculus [14]) was “inactive” and the Activity (Rattus norvegicus [15]) was “Active”.
Work on `CNCC1CC2CC3CC(C2)C1C3.O=C(O)/C=C\C(=O)O` (configuration not stated) yielded an LD50 at 48 h [3] of 1000 µmol/kg, an LD50 at 48 h [4] of 500 µmol/kg and an Activity (Mus musculus [16]) of 5. The Activity (Mus musculus [17]) was “inactive”.
`CNCC12CC3CC(CC(C3)C1Br)C2.Cl` (configuration not stated) gave an LD50 at 48 h [3] of 1000 µmol/kg, an LD50 at 48 h [4] of 1000 µmol/kg and an Activity (Mus musculus [18]) of 5. The Activity (Mus musculus [19]) was “Active”, the Activity (Rattus norvegicus [2]) was “Active” and the Ratio (Rattus norvegicus [13]) was 2.
With `Br.CN1CCN(CC23CC4CC(CC(C4)C2Br)C3)CC1` (configuration not stated) the LD50 at 48 h [3] was 1200 µmol/kg, the LD50 at 48 h [4] was 600 µmol/kg and the Activity (Mus musculus [20]) was “inactive”. For the same molecule, the Activity (Mus musculus [21]) was “inactive” and the Activity (Rattus norvegicus [22]) was “inactive”.
With `Cl.c1ccc(CNC2CC3CC4CC(C3)C2C4)cc1` (configuration not stated) the LD50 at 48 h [3] was 700 µmol/kg, the LD50 at 48 h [4] was 500 µmol/kg and the Activity (Mus musculus [23]) was >10. For the same molecule, the Activity (Mus musculus [24]) was “Active” and the Activity (Rattus norvegicus [25]) was “Active”.
In the case of `c1ccc(CCNC2CC3CC4CC(C3)C2C4)cc1` (stereo in doubt; 12), the Activity (Mus musculus [24]) is reported as “Active” and the Activity (Rattus norvegicus [2]) is reported as “inactive”.
With `NC12CC3CC(CC(C3)C1)C2` [AMANTADINE] the Activity (Mus musculus [26]) was 5, the Activity (Mus musculus [27]) was “inactive” and the Activity (Rattus norvegicus [28]) was “Active”.

— ChEMBL document CHEMBL3272084, “Adamantane and protoadamantanealkanamines as potential anti-Parkinson agents” (J Med Chem, 1976)
